Data from paper PMC10023369 (ACS chemical biology, 2023).
Where two headings read alike, the source gives them in different places. Where a SMILES comes first, the peptide text is derived from it. The star is where a group is joined. Cbz = O=C(OCc1ccccc1)*

Legend:
DB cells [1] = experiment: DB cell proliferation analysis; format: cell-based, human; details: for Reduction of cell growth compared to DMSO: 0.5 μM, 12 days
In short: (§1)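 DB cells in RPMI 1640 with 10% FBS (37 °C, 5% CO₂), seeded at 100K cells/mL in 12-well plates. Dosed with 0.01–10 μM or 0.5 μM test compound, or DMSO. Every 3 days, media exchanged, cells split back to seeding density and re-dosed, for up to 12 days. Trypan blue automated counts gave cells/mL and % viability. % proliferation relative to DMSO at each time point; EC50 from four-parameter log(inhibitor) fit.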

H3K27me3 = H3K27me3 levels by western blot in DB cells; format: cell-based, human; details: 3 μM for 96 hr
In short: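 H3K27me3 by western blot: DB cells seeded at 50,000 cells/well and treated with 3 μM test compound or DMSO for 96 hr. PBS-washed cells lysed in Cytobuster with protease inhibitors and benzonase. Samples boiled with reducing Laemmli buffer, separated on 4–15% gels, transferred to PVDF. Densitometry normalized to GAPDH and expressed relative to DMSO.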

[2] = target: PRC2 components EED and EZH2^WT/EZH2^Y641N (Homo sapiens, UniProt O75530+P40337); experiment: Degradation of PRC2 components by western blot in DB cells; format: cell-based; details: for Degradation of EED and EZH2^WT/EZH2^Y641N at 96 hr: DB cells, 3 μM for 96 hr
[3] = system: triple negative breast cancer (TNBC) cells; details: cited from earlier work
tumor growth = details: once daily intraperitoneal administration, 150 mg/kg; cited from earlier work
[4] = Solubility observed in ternary complex assay; format: physicochemical; details: above 10 μM in ternary complex assay
[5] = target: biotinylated EED and His-VHL (Homo sapiens, UniProt O75530+P40337); experiment: TR-FRET ternary complex formation assay; format: binding; details: EED-biotin and His-VHL, dose response up to 10 μM
biotinylated EED and His-VHL, sequence (O75530 whole entry, the tested form may be a part): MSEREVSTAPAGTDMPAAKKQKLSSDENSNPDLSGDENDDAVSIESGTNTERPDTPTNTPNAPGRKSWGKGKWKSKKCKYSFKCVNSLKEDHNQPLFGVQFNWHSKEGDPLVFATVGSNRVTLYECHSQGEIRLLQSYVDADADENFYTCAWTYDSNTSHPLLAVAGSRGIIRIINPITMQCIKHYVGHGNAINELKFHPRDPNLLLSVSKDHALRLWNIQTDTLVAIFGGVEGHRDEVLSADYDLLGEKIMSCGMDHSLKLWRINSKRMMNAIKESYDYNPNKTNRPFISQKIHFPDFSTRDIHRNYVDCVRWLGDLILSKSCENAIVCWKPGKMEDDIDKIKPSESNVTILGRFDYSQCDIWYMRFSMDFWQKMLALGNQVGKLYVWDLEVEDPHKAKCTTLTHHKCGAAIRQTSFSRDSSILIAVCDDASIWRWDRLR
biotinylated EED and His-VHL, sequence (P40337 1-154): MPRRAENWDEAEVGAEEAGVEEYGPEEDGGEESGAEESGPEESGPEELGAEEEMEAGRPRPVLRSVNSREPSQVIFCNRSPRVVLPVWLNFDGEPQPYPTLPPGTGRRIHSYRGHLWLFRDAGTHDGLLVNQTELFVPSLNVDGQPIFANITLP
In short: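 Ternary complex TR-FRET: biotinylated EED (residues 1–441, 160 nM) and His-VHL (residues 1–154, 320 nM) with Eu-streptavidin (2 nM) and ULight anti-6xHis (100 nM). Buffer: 20 mM Tris pH 7.5, 150 mM NaCl, Tween 20, 2 mM DTT, 1% DMSO. 10-point three-fold series from 10 μM; 4 h in dark. Read 665/615 ratio (320 nm excitation), minus no-compound wells. Technical triplicates; two independent experiments, standard error.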

EZH2^WT/EZH2^Y641N [6] = details: read-out: EZH2^WT/EZH2^Y641N DC50; DB cells; cited from earlier work
His-tagged EED = His-tagged EED (Homo sapiens, UniProt O75530); experiment: EED binding TR-FRET assay; details: result in words
His-tagged EED, sequence (O75530 whole entry): as the sequence (O75530 whole entry, the tested form may be a part) above
In short: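 EED binding by TR-FRET displacement of a biotinylated EED ligand (15 nM). Mix held EED-6xHis (15 nM), ULight anti-6xHis antibody (10 nM) and Eu-W1024 streptavidin (2 nM). Test compounds run as 10-point dose–response, top final concentration 10 μM. IC50 from three biological replicates ± standard deviation.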

Caco-2 = Caco-2 permeability assay; format: in vitro ADME
EED = EED (Homo sapiens, UniProt O75530); experiment: EED degradation by western blot in DB cells; format: cell-based
EED, sequence (O75530 whole entry): as the sequence (O75530 whole entry, the tested form may be a part) above
In short: (§2)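 DB cells seeded at 800,000 cells/well and dosed from DMSO stock for 24 hr; dose–response 0.01–3 μM. Cells washed with PBS and lysed in Cytobuster with protease inhibitors and benzonase. Normalized lysate boiled with reducing Laemmli buffer, run on 4–15% gels, blotted to PVDF, detected by fluorescence or ECL. Band densitometry normalized to GAPDH, then to DMSO, gave % degradation; EED quantified from lower ~55 kDa band. DC50 from three-parameter fit; Dmax = % degradation at 3 μM, 24 hr.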

DB cells [7] = experiment: DB cell viability; format: cell-based, human; details: 12 days, top concentrations tested (5 – 10 μM)
In short: as §1

EZH2^WT/EZH2^Y641N [8] = experiment: EZH2 degradation by western blot in DB cells; format: cell-based, human; details: % degradation at 3 μM after 24 hr
In short: as §2

SUZ12 = SUZ12 degradation by western blot in DB cells; format: cell-based, human; details: % degradation at 3 μM after 24 hr
In short: as §2

CS(=O)(=O)c1ccc(-c2cnc(NCc3ccco3)n3cnnc23)cc1 [EED226]
Reduction of cell growth compared to DMSO (DB cells [1]): 24% | Decrease in H3K27me3 levels (H3K27me3): 63%

CC(C)C[C@@H](C=O)NC(=O)[C@H](CC(C)C)NC(=O)[C@H](CC(C)C)NC(=O)OCc1ccccc1 [MG132] (Cbz-Leu-Leu-Leu-aldehyde)
Effect of proteasome inhibitor pretreatment on UNC7700 mediated PRC2 degradation ([2]; added prior to UNC7700 cell treatment): blocks PRC2 degradation

Cc1cc(C)c(CNC(=O)c2cc(-c3ccc(N4CCN(CCNC(=O)CC56CC7CC(CC(C7)C5)C6)CC4)nc3)cc3c2cnn3C(C)C)c(=O)[nH]1 [MS1943]
Anti-proliferative effect in TNBC cells [3]: anti-proliferative | Tumor growth in vivo (tumor growth): suppresses tumor growth in vivo

CCCc1cc(C)[nH]c(=O)c1CNC(=O)c1cc(-c2ccc(N3CCN(C(C)C)CC3)nc2)cc2c1cnn2C(C)C [UNC1999]
Reduction of cell growth compared to DMSO (DB cells [1]): 28% | Decrease in H3K27me3 levels (H3K27me3): 76%

Cc1ncsc1-c1ccc(CNC(=O)[C@@H]2C[C@@H](O)CN2C(=O)[C@@H](NC(=O)CCCNC(=O)c2ccc(-c3cnc(NCc4ccco4)n4cnnc34)cc2)C(C)(C)C)cc1 [UNC6852]
Degradation of EED and EZH2^WT/EZH2^Y641N at 96 hr [2]: substantial degradation of EED and EZH2^WT/EZH2^Y641N | Solubility [4]: poor solubility observed above this concentration | Reduction of cell growth compared to DMSO (DB cells [1]): 8% | PROTAC concentration at maximum peak height of ternary complex TR-FRET signal [5]: around 1 μM | Ternary complex TR-FRET signal, in words [5]: signs of a bell-shaped curve | Decrease in H3K27me3 levels, in words (H3K27me3): only a small decrease in H3K27me3 levels | DC50 (EZH2^WT/EZH2^Y641N [6]): 670 ± 240 nM

Cc1ncsc1-c1ccc(CNC(=O)[C@H]2C[C@@H](O)CN2C(=O)[C@@H](NC(=O)CCCNC(=O)c2ccc(-c3cnc(NCc4ccco4)n4cnnc34)cc2)C(C)(C)C)cc1 [UNC7043]
Ternary complex TR-FRET signal, in words [5]: do not show any increase in FRET signal

Cc1ncsc1-c1ccc(CNC(=O)[C@@H]2C[C@@H](O)CN2C(=O)[C@@H](NC(=O)C2CC(NC(=O)c3ccc(-c4cnc(NCc5ccco5)n5cnnc45)cc3)C2)C(C)(C)C)cc1 (stereo partly drawn) [UNC7700]
EED binding (TR-FRET IC50) (His-tagged EED): equally potent binders of EED | Caco-2 permeability (Caco-2): below the limit of detection of the assay | Percent recovery in Caco-2 assay (Caco-2; from the donor compartment, cell lysate, and assay well): 79–106% | EED Dmax (EED; % degradation at 3 μM after 24 hr): 84% | DC50 (EED; read-out: EED DC50, 24 hr, dose response 0.01–3 μM, western blot): 111 nM | Degradation of EED and EZH2^WT/EZH2^Y641N at 96 hr [2]: complete degradation of EED and EZH2^WT/EZH2^Y641N | Loss in cell viability (DB cells [7]): ~30% | Reduction of cell growth compared to DMSO (DB cells [1]): 46% | EC50 (DB cells [1]; read-out: Proliferation EC50 after 9 days, 0.01 – 10 μM, 9 days): 2600 ± 1900 nM | EC50 (DB cells [1]; read-out: Proliferation EC50 after 12 days, 0.01 – 10 μM, 12 days): 790 ± 530 nM | PROTAC concentration at maximum peak height of ternary complex TR-FRET signal [5]: around 1 μM | Ternary complex TR-FRET signal, in words [5]: much weaker compared to UNC6852 | Decrease in H3K27me3 levels (H3K27me3): 85% | EZH2^WT/EZH2^Y641N Dmax (EZH2^WT/EZH2^Y641N [8]): 86% | SUZ12 Dmax (SUZ12): 44%
